Assay results from different studies.
Protocols differ between the studies behind these lines.
Target: Serine/threonine-protein kinase Nek4 (NEK4, Homo sapiens, UniProt P51957)

CC/C(=N\NC(=O)NCc1cccc(O)c1)c1ccc(O)c(C)c1O — inhibition (enzyme activity, inhibitor; 0.1 µM): -1.9%
Cc1c(NC(=O)c2cc(C(N)=O)nc3cc(F)ccc23)c(C(F)(F)F)nn1Cc1ccc(C#N)cc1 — remaining binding (cell-free assay, competition with immobilised ligand; 1 µM): 92%
COc1cc(Cl)c(C(=O)N[C@@H](CN[C@H]2CC[C@@H](N)CC2)Cc2ccc(C#N)cc2)cc1-c1ccc(CN[C@H](C)c2ccc(C)cc2)o1 — remaining activity (enzyme activity, inhibitor; 1 µM): 106%
CC(C)(C)c1nc2c(s1)c1nc(N)ncc1c1ccc(NS(=O)(=O)c3c(F)cccc3F)c(F)c12 — remaining activity (enzyme activity, inhibitor, radiometric; 1 µM): 96%
COc1cc2ncnc(Nc3ccc(Oc4ccccc4)cc3C)c2cc1OC — inhibition (enzyme activity, inhibitor; 1 µM): 1%
Nc1ncnc2occ(-c3ccc(NC(=O)Nc4cc(C(F)(F)F)ccc4F)cc3)c12 — remaining signal (cell-free assay, inhibitor; 20 µM): 2.8%
COc1cc2c(N3CCN(C(=O)Nc4ccc(OC(C)C)cc4)CC3)ncnc2cc1OCCCN1CCCCC1 — remaining signal (cell-free assay; 0.5 µM): 90.3%
CCC(=O)N[C@@H]1CC[C@H](C(=O)N(C)c2ccc(-c3nc4ccccc4o3)cc2)C1 — remaining binding (cell-free assay, competition with immobilised ligand; 1 µM): 95%
O=C(Nc1cnn(-c2csc(C(=O)NC3COC3)c2)c1)Nc1c(F)cccc1Cl — remaining activity (enzyme activity, inhibitor; 5 µM): 90.8%
CC(=O)N1CCC(c2ccc(C(=O)NC3=NCCN3)cc2C(F)(F)F)CC1 — remaining binding (cell-free assay, competition with immobilised ligand; 1 µM): 100%
CCN1CCN(Cc2ccc(NC(=O)c3ccc(C)c(/C=C/c4cnc5[nH]ccc5c4OC)c3)cc2C(F)(F)F)CC1 — inhibition (target engagement in cells, inhibitor, chemoproteomics; A-375; 50 nM): -31%
CN(C)C1CCN(CC#Cc2nn(C3CCCC3)c3nc(NCc4ccccc4)ncc23)C1 (centres unmarked) — inhibition (enzyme activity, inhibitor, FRET; 1 µM): 8%
CCCCNc1ncc2c(-c3ccc(F)cc3)nn(C[C@H]3CC[C@H](N)CC3)c2n1 — inhibition (target engagement in cells, inhibitor, chemoproteomics; 20 mM): -16.7%
CS(=O)(=O)N1CCCC(NC(=O)[C@H](CCC2CCCCC2)NC(=O)c2ccc(CNC(=O)c3cnc4ccccn34)cc2)C1 (some centres unmarked) — remaining binding (cell-free assay, competition with immobilised ligand; 0.1 µM): 100%
O=C1Nc2ccc(Cl)cc2C1=Cc1cc(Cl)c(O)c(Cl)c1 — remaining signal (cell-free assay; 0.5 µM): 88.2%
CC1=C(C#N)[C@@H](c2ccc3[nH]nc(C)c3c2)C(C#N)=C(c2ccc(Cl)cc2)N1 — remaining binding (cell-free assay, competition with immobilised ligand; 1 µM): 90.1%
COc1cccc2c(NCc3ccccc3)nc(-n3c(N)nc4ccccc43)nc12 — inhibition (target engagement in cells, inhibitor, chemoproteomics; 20 mM): -7.4%
